Source: ChEMBL document CHEMBL1143734, “Design, synthesis, binding, and molecular modeling studies of new potent ligands of cannabinoid receptors” (Bioorg Med Chem, 2007)

Legend:
Cannabinoid receptor 2 = Cannabinoid receptor 2 (Homo sapiens, UniProt P34972); assay: Displacement of [3H]CP-55940 from human CB2 receptor expressed in HEK cells; type: cell-based, HEK293
Outline: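 Preliminary screen at 5, 10 and 25 µM, then a complete displacement curve if binding fell by >50% at 10 µM. IC50 converted to Ki using Cheng–Prusoff. Mean of 3 separate experiments.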

[1] = target: Cannabinoid receptor (Homo sapiens) (UniProt P34972+P21554); assay: Selectivity for human CB1 receptor over human CB2 receptor; type: protein assay
[2] = target: T1, Fatty-acid amide hydrolase 1 (Rattus norvegicus, UniProt P97612); assay: Inhibition of rat brain FAAH assessed as inhibition of [14C]anandamide hydrolysis
T1 sequence (P97612 whole entry): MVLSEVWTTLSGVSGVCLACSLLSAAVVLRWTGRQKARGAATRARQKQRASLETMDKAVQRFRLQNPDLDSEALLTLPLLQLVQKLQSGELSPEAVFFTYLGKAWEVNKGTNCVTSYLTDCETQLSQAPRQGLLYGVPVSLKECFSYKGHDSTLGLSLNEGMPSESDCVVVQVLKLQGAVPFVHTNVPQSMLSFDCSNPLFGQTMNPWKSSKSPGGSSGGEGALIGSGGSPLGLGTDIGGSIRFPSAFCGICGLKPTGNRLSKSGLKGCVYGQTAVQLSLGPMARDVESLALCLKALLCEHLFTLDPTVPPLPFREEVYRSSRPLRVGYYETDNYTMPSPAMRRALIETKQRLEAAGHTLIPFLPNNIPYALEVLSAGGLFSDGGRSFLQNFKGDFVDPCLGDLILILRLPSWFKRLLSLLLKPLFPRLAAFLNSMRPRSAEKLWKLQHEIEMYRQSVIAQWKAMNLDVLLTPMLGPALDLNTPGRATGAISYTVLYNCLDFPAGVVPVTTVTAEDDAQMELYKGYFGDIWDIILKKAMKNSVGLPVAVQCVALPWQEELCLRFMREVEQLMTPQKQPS
Outline: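 Rat brain membranes incubated with [14C]anandamide (6 µM) and increasing compound concentrations in 50 mM Tris–HCl, pH 9, for 30 min at 37 °C. Mixture extracted with 2 volumes CHCl3/CH3OH (2:1). [14C]ethanolamine in the aqueous phase counted by scintillation. IC50 is the mean of n = 3 experiments.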

Cannabinoid receptor 1 [3] = target: T2, Cannabinoid receptor 1 (Homo sapiens, UniProt P21554); assay: (§1) Displacement of [3H]CP-55940 from human CB1 receptor expressed in HEK cells; type: cell-based, HEK293
Cannabinoid receptor 1 [4] = target: T2, Cannabinoid receptor 1; assay: as §1; type: cell-based, HEK293; remark: listed apart in the source
Outline: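 Membranes from HEK cells transfected with human CB1. Screen at 5, 10 and 25 µM, then full dose–response for compounds displacing >50% at 10 µM. […] Ki derived from IC50 by Cheng–Prusoff. Means of n = 3 separate experiments.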

Cannabinoid receptor 2, sequence (P34972 whole entry): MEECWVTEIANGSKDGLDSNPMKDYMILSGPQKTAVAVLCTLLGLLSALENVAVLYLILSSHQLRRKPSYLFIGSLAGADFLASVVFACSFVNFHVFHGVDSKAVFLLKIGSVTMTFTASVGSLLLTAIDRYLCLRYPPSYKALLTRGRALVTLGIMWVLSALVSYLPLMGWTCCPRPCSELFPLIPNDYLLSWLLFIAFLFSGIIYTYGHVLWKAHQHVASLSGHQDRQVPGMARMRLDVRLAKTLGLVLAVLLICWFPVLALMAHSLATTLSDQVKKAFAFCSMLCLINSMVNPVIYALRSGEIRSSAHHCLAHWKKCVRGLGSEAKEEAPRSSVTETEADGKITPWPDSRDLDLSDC
T2 sequence (P21554 whole entry): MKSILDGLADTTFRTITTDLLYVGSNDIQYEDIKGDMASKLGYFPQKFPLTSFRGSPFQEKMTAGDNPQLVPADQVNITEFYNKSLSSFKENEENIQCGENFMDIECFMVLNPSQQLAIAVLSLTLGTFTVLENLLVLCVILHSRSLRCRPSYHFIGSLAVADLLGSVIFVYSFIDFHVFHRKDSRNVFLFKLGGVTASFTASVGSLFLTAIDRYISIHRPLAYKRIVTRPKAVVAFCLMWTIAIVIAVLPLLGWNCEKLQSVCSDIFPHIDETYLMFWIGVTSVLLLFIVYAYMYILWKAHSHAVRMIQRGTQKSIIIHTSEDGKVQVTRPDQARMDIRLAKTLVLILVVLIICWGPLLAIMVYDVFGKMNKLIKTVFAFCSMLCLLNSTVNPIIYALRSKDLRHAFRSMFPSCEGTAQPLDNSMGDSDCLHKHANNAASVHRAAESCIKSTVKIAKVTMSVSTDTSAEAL
Cannabinoid receptor (Homo sapiens), sequence (P21554 whole entry, looked up): as the sequence (P21554 whole entry) above
Cannabinoid receptor (Homo sapiens), sequence (P34972 whole entry, looked up): as the sequence (P34972 whole entry) above

| SMILES | Ki (Cannabinoid receptor 2) [nM] | Ratio Ki [1] | IC50 [2] [µM] | Ki (Cannabinoid receptor 1 [3]) [nM] | IC50 (Cannabinoid receptor 1 [4]) [µM] | IC50 (Cannabinoid receptor 2) [µM] |
| --- | --- | --- | --- | --- | --- | --- |
| CCCCCCc1c(O)cccc1OCCCCCCCC(=O)NCCO | 3940 | 0.07 | 25 | 260 |  |  |
| CCCCCCc1c(O)cccc1OCCCCCCCCCCC(=O)NCc1ccc(OC)c(O)c1 | 2100 |  | 50 | 2820 |  |  |
| CCCCCCc1ccc(OCCCCCCCCCCCC(=O)NCCO)cc1O |  |  | 10 |  | > 10 | > 10 |
| CCCCCc1cc(O)cc(OCCCCCCCCCCC(=O)NCC2CC2)c1 | 80 | 6.4 | > 50 | 510 |  |  |
| CCCCCCc1ccc(OCCCCCCCCCCC(=O)NCCc2ccc(O)c(O)c2)cc1O |  |  |  |  | > 10 | > 10 |
| CCCCCCc1c(O)cccc1OCCCCCCCC(=O)NC1CC1 | 1800 | 0.17 | 50 | 310 |  |  |
| CCCCCc1cc(O)cc(OCCCCCCCCCCC(=O)NCCc2ccc(O)c(O)c2)c1 |  |  |  | 560 |  | > 10 |
| CCCCCc1cc(O)cc(OCCCCCCCCCCCC(=O)NCCO)c1 | 39 | 1.5 | > 50 | 60 |  |  |
| CCCCCCc1ccc(OCCCCCCCC(=O)NCCO)cc1O | 2400 | 0.08 | 50 | 190 |  |  |
| CCCCCc1cc(O)cc(OCCCCCCCCCCC(=O)NCc2ccc(OC)c(O)c2)c1 | 1650 | 1.3 | 10 | 2100 |  |  |
| CCCCCCc1ccc(OCCCCCCCCCCC(=O)NCC2CC2)cc1O | 2900 |  | > 50 |  | > 10 |  |
| CCCCCCc1ccc(OCCCCCCCC(=O)NC2CC2)cc1O | 280 | 0.2 | > 50 | 56 |  |  |
| CCCCCc1cc(O)cc(OCCCCCCCC(=O)NCCO)c1 | 390 |  | > 50 | 130 |  |  |
| CCCCCc1cc(O)cc(OCCCCCCCCCCCC(=O)NC2CC2)c1 | 310 | 2.4 | 50 | 750 |  |  |
| CCCCCc1cc(O)cc(OCCCCCCCC(=O)NC2CC2)c1 | 39 | 0.33 | > 50 | 16 |  |  |
| CCCCCCc1ccc(OCCCCCCCCCCCC(=O)NC2CC2)cc1O | 3940 |  | > 50 |  | > 10 |  |
| CCCCCCc1ccc(OCCCCCCCCCCC(=O)NCc2ccc(OC)c(O)c2)cc1O |  | 1.3 | > 50 |  | > 10 | > 10 |
